In publication PMC4263960 (Pediatric blood & cancer, 2013):
Read-outs that look alike come from different tables or passages of the source.

Experiments:
Rh18 cell line = assay: DIMSCAN in vitro cytotoxicity testing, Rh18; format: cell-based
Outline: (§1)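 Test compound incubated with cells of a 24-line pediatric cancer panel for 96 h at 0.1 nM to 1 μM, then assessed by DIMSCAN. Relative IC50 (rIC50) derived per line. Panel comparison value is the panel rIC50 divided by the rIC50 of each cell line.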

CHLA-266 cell line = assay: DIMSCAN in vitro cytotoxicity testing, CHLA-266; format: cell-based
Outline: as §1

CHLA-258 cell line = assay: DIMSCAN in vitro cytotoxicity testing, CHLA-258; format: cell-based
Outline: as §1

SJ-GBM2 cell line = assay: DIMSCAN in vitro cytotoxicity testing, SJ-GBM2; format: cell-based
Outline: as §1

CHLA-136 cell line = assay: DIMSCAN in vitro cytotoxicity testing, CHLA-136; format: cell-based
Outline: as §1

NALM-6 cell line = assay: DIMSCAN in vitro cytotoxicity testing, NALM-6; format: cell-based
Outline: as §1

COG-LL-317 cell line = assay: DIMSCAN in vitro cytotoxicity testing, COG-LL-317; format: cell-based
Outline: as §1

RS4;11 cell line = assay: DIMSCAN in vitro cytotoxicity testing, RS4; format: cell-based
Outline: as §1

MOLT-4 cell line = assay: DIMSCAN in vitro cytotoxicity testing, MOLT-4; format: cell-based
Outline: as §1

Kasumi-1 cell line = assay: DIMSCAN in vitro cytotoxicity testing, Kasumi-1; format: cell-based
Outline: as §1

[1] = system: PPTP in vitro cell line panel; assay: DIMSCAN in vitro cytotoxicity testing, panel summary; format: cell-based
KT-16 rhabdoid xenograft = assay: PPTP in vivo xenograft testing, KT-16; parameters: species or system mice; details: 1 mg/kg IP

C=C1C[C@@H]2CC[C@@]34C[C@H]5O[C@H]6[C@@H](O3)[C@H]3O[C@H](CC[C@@H]3O[C@H]6[C@H]5O4)CC(=O)C[C@@H]3[C@@H](OC)[C@@H](C[C@H](O)CN)O[C@H]3C[C@H]3O[C@@H](CC[C@@H]1O2)C[C@@H](C)C3=C [Eribulin]
IC50 (Rh18 cell line; Homo sapiens, Rh18, 96 h, read-out: rIC50): 0.83 nM | Panel rIC50/Line rIC50 (Rh18 cell line; Rh18): 0.33 | Relative in/out% (Rh18 cell line; Rh18): −53% | Ymin % (observed) (Rh18 cell line; Rh18): 20.92% | Panel rIC50/Line rIC50 (CHLA-266 cell line; CHLA-266): 0.71 | Relative in/out% (CHLA-266 cell line; CHLA-266): −79% | Ymin % (observed) (CHLA-266 cell line; CHLA-266): 5.54% | IC50 (CHLA-266 cell line; Homo sapiens, CHLA-266, 96 h, read-out: rIC50): 0.38 nM | IC50 (CHLA-258 cell line; 96 h, read-out: rIC50): 0.5 nM | Panel rIC50/Line rIC50 (CHLA-258 cell line; CHLA-258): 0.54 | Relative in/out% (CHLA-258 cell line; CHLA-258): −84% | Ymin % (observed) (CHLA-258 cell line; CHLA-258): 6.29% | IC50 (SJ-GBM2 cell line; 96 h, read-out: rIC50): 0.51 nM | Panel rIC50/Line rIC50 (SJ-GBM2 cell line; SJ-GBM2): 0.53 | Relative in/out% (SJ-GBM2 cell line; SJ-GBM2): −95% | Ymin % (observed) (SJ-GBM2 cell line; SJ-GBM2): 0.46% | IC50 (CHLA-136 cell line; 96 h, read-out: rIC50): 2.37 nM | Panel rIC50/Line rIC50 (CHLA-136 cell line; CHLA-136): 0.11 | Relative in/out% (CHLA-136 cell line; CHLA-136): −65% | Ymin % (observed) (CHLA-136 cell line; CHLA-136): 9.96% | IC50 (NALM-6 cell line; Homo sapiens, NALM-6, 96 h, read-out: rIC50): 0.59 nM | Panel rIC50/Line rIC50 (NALM-6 cell line; NALM-6): 0.46 | Relative in/out% (NALM-6 cell line; NALM-6): −99% | Ymin % (observed) (NALM-6 cell line; NALM-6): 0.03% | IC50 (COG-LL-317 cell line; 96 h, read-out: rIC50): < 0.1 nM | Panel rIC50/Line rIC50 (COG-LL-317 cell line; COG-LL-317): >2.74 | Relative in/out% (COG-LL-317 cell line; COG-LL-317): −99% | Ymin % (observed) (COG-LL-317 cell line; COG-LL-317): 0.03% | IC50 (RS4;11 cell line; Homo sapiens, RS4-11, 96 h, read-out: rIC50): < 0.1 nM | Panel rIC50/Line rIC50 (RS4;11 cell line; RS4;11): >2.74 | Relative in/out% (RS4;11 cell line; RS4;11): −99% | Ymin % (observed) (RS4;11 cell line; RS4;11): 0.22% | IC50 (MOLT-4 cell line; Homo sapiens, MOLT-4, 96 h, read-out: rIC50): < 0.1 nM | Panel rIC50/Line rIC50 (MOLT-4 cell line; MOLT-4): >2.74 | Relative in/out% (MOLT-4 cell line; MOLT-4): −99% | Ymin % (observed) (MOLT-4 cell line; MOLT-4): 0.05% | IC50 (Kasumi-1 cell line; Homo sapiens, Kasumi 1, 96 h, read-out: rIC50): 4.11 nM | Panel rIC50/Line rIC50 (Kasumi-1 cell line; Kasumi-1): 0.07 | Relative in/out% (Kasumi-1 cell line; Kasumi-1): −86% | Ymin % (observed) (Kasumi-1 cell line; Kasumi-1): 3.92% | Panel rIC50/Line rIC50, maximum ([1]; maximum of PPTP cell lines): >2.74 | Relative in/out%, maximum ([1]; maximum of PPTP cell lines): −18% | Ymin % (observed), maximum ([1]; maximum of PPTP cell lines): 20.92% | Panel rIC50/Line rIC50, median ([1]; median of PPTP cell lines): 1.20 | Relative in/out%, median ([1]; median of PPTP cell lines): −89% | Ymin % (observed), median ([1]; median of PPTP cell lines): 1.79% | Panel rIC50/Line rIC50, minimum ([1]; minimum of PPTP cell lines): 0.02 | Relative in/out%, minimum ([1]; minimum of PPTP cell lines): −100% | Ymin % (observed), minimum ([1]; minimum of PPTP cell lines): 0.00% | IC50 ([1]; read-out: rIC50, maximum, maximum of PPTP cell lines): 14.8 nM | IC50 ([1]; read-out: rIC50, median, median of PPTP cell lines): 0.27 nM | IC50 ([1]; read-out: rIC50, minimum, minimum of PPTP cell lines): < 0.1 nM | IC50 ([1]; read-out: rIC50, most sensitive cell lines, lymphoid origin (three ALL, one ALCL, one NHL)): < 0.1 nM | IC50 ([1]; read-out: rIC50, other (non-neuroblastoma) PPTP cell lines): 0.14 nM | IC50 ([1]; read-out: relative IC50 (rIC50), range, range over the PPTP cell lines): 0.1 to 14.8 nM | EFS activity (KT-16 rhabdoid xenograft): Low (Low activity = EFS T/C <2) | Response activity (KT-16 rhabdoid xenograft): Low (low activity by a score of <2) | T/C volume activity (KT-16 rhabdoid xenograft): Low (Low activity = T/C >0.45)
